Source: ChEMBL document CHEMBL1649574, “Prevalence and characterization of heterogeneous vancomycin-intermediate Staphylococcus aureus isolates from 14 cities in China” (2009)
Converted amounts (≈) assume the structure as drawn.

How the values were obtained:
Assay type in all cases: functional
[1] = test system: Staphylococcus aureus; experiment: Antimicrobial activity against SCCmec type III vancomycin-intermediate Staphylococcus aureus isolate b2k3421 by agar dilution method
Method in brief: (§1)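 Agar-dilution MICs were measured on a subset of 200 blood MRSA isolates from China. Agents: oxacillin, rifampin, gentamicin, levofloxacin, erythromycin, vancomycin, teicoplanin, tigecycline, ceftobiprole and linezolid. Phenotype came from the PAP-AUC ratio of each isolate to S. aureus Mu3 (VSSA <0.9; hVISA 0.9 to 1.3; VISA ≥1.3), read on BHI agar with 0 to 8.0 mg/liter vancomycin after 48 h at 35°C.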

[2] = test system: Staphylococcus aureus; experiment: Antimicrobial activity against SCCmec type III vancomycin-intermediate Staphylococcus aureus isolate gz07030 by agar dilution method; method in brief: as §1
[3] = test system: Staphylococcus aureus; experiment: Antimicrobial activity against SCCmec type III vancomycin-intermediate Staphylococcus aureus isolate 5zjsau3 by agar dilution method; method in brief: as §1
[4] = test system: Staphylococcus aureus; experiment: Antimicrobial activity against SCCmec type III vancomycin-intermediate Staphylococcus aureus isolate 13b16 by agar dilution method; method in brief: as §1
[5] = test system: Staphylococcus aureus; experiment: Antimicrobial activity against SCCmec type III vancomycin-intermediate Staphylococcus aureus isolate xa07029 by agar dilution method; method in brief: as §1
[6] = test system: Staphylococcus aureus; experiment: Antimicrobial activity against SCCmec type II vancomycin-intermediate Staphylococcus aureus isolate 4sy32 by agar dilution method; method in brief: as §1
[7] = test system: Staphylococcus aureus; experiment: Antimicrobial activity against SCCmec type III vancomycin-intermediate Staphylococcus aureus isolate sh07043 by agar dilution method; method in brief: as §1
[8] = test system: Staphylococcus aureus; experiment: Antimicrobial activity against SCCmec type III vancomycin-intermediate Staphylococcus aureus isolate bd4768 by agar dilution method; method in brief: as §1
[9] = test system: Staphylococcus aureus; experiment: Antimicrobial activity against SCCmec type III vancomycin-intermediate Staphylococcus aureus isolate gz06051 by agar dilution method; method in brief: as §1
[10] = test system: Staphylococcus aureus; experiment: Antimicrobial activity against SCCmec type III vancomycin-intermediate Staphylococcus aureus isolate b5k3529 by agar dilution method; method in brief: as §1
[11] = test system: Staphylococcus aureus; experiment: Antimicrobial activity against SCCmec type III vancomycin-intermediate Staphylococcus aureus isolate b6k7974 by agar dilution method; method in brief: as §1
[12] = test system: Staphylococcus aureus; experiment: Antimicrobial activity against SCCmec type III vancomycin-intermediate Staphylococcus aureus isolate b3k5923 by agar dilution method; method in brief: as §1
[13] = test system: Staphylococcus aureus; experiment: Antimicrobial activity against SCCmec type III vancomycin-intermediate Staphylococcus aureus isolate 15b52 by agar dilution method; method in brief: as §1
[14] = test system: Staphylococcus aureus; experiment: Antimicrobial activity against SCCmec type III vancomycin-intermediate Staphylococcus aureus isolate b5k3578 by agar dilution method; method in brief: as §1
[15] = test system: Staphylococcus aureus; experiment: Antimicrobial activity against SCCmec type II vancomycin-intermediate Staphylococcus aureus isolate b2k4781 by agar dilution method; method in brief: as §1
[16] = test system: Staphylococcus aureus; experiment: Antimicrobial activity against SCCmec type III vancomycin-intermediate Staphylococcus aureus isolate gs07022 by agar dilution method; method in brief: as §1
[17] = test system: Staphylococcus aureus; experiment: Antimicrobial activity against SCCmec type III vancomycin-intermediate Staphylococcus aureus isolate b3k2345 by agar dilution method; method in brief: as §1
[18] = test system: Staphylococcus aureus; experiment: Antimicrobial activity against SCCmec type III vancomycin-intermediate Staphylococcus aureus isolate b4k6307 by agar dilution method; method in brief: as §1
[19] = test system: Staphylococcus aureus; experiment: Antimicrobial activity against SCCmec type IV vancomycin-intermediate Staphylococcus aureus isolate 06b41 by agar dilution method; method in brief: as §1
[20] = test system: Staphylococcus aureus; experiment: Antimicrobial activity against SCCmec type II vancomycin-intermediate Staphylococcus aureus isolate 4sy39 by agar dilution method; method in brief: as §1
[21] = test system: Staphylococcus aureus; experiment: Antimicrobial activity against SCCmec type II vancomycin-intermediate Staphylococcus aureus isolate 6zjsau7 by agar dilution method; method in brief: as §1
[22] = test system: Staphylococcus aureus; experiment: Antimicrobial activity against SCCmec type III vancomycin-intermediate Staphylococcus aureus isolate b6k1642 by agar dilution method; method in brief: as §1
[23] = test system: Staphylococcus aureus; experiment: Antimicrobial activity against SCCmec type III vancomycin-intermediate Staphylococcus aureus isolate 11b091 by agar dilution method; method in brief: as §1
[24] = test system: Staphylococcus aureus; experiment: Antimicrobial activity against SCCmec type III vancomycin-intermediate Staphylococcus aureus isolate zj07028 by agar dilution method; method in brief: as §1
[25] = test system: Staphylococcus aureus; experiment: Antimicrobial activity against SCCmec type II vancomycin-intermediate Staphylococcus aureus isolate 07b63 by agar dilution method; method in brief: as §1
[26] = test system: Staphylococcus aureus; experiment: Antimicrobial activity against SCCmec type III vancomycin-intermediate Staphylococcus aureus isolate gz06040 by agar dilution method; method in brief: as §1
[27] = test system: Staphylococcus aureus; experiment: Antimicrobial activity against SCCmec type II vancomycin-intermediate Staphylococcus aureus isolate sh06024 by agar dilution method; method in brief: as §1

Structure (SMILES)	MIC [1]	MIC [2]	MIC [3]	MIC [4]	MIC [5]	MIC [6]	MIC [7]	MIC [8]	MIC [9]	MIC [10]	MIC [11]	MIC [12]	MIC [13]	MIC [14]	MIC [15]	MIC [16]	MIC [17]	MIC [18]	MIC [19]	MIC [20]	also measured
CC[C@H]1OC(=O)[C@H](C)[C@@H](O[C@H]2C[C@@](C)(OC)[C@@H](O)[C@H](C)O2)[C@H](C)[C@@H](O[C@@H]2O[C@H](C)C[C@H](N(C)C)[C@H]2O)[C@](C)(OC)C[C@@H](C)C(=O)[C@H](C)[C@@H](O)[C@]1(C)O [CLARITHROMYCIN]	64 µg/mL (≈ 85.6 µM)	64 µg/mL (≈ 85.6 µM)	32 µg/mL (≈ 42.8 µM)	16 µg/mL (≈ 21.4 µM)	32 µg/mL (≈ 42.8 µM)	32 µg/mL (≈ 42.8 µM)	> 64 µg/mL	64 µg/mL (≈ 85.6 µM)	64 µg/mL (≈ 85.6 µM)	64 µg/mL (≈ 85.6 µM)	64 µg/mL (≈ 85.6 µM)	64 µg/mL (≈ 85.6 µM)	16 µg/mL (≈ 21.4 µM)	32 µg/mL (≈ 42.8 µM)	64 µg/mL (≈ 85.6 µM)	64 µg/mL (≈ 85.6 µM)	64 µg/mL (≈ 85.6 µM)	16 µg/mL (≈ 21.4 µM)	1 µg/mL (≈ 1.34 µM)	32 µg/mL (≈ 42.8 µM)	MIC [21]: > 64 µg/mL; MIC [22]: 64 µg/mL (≈ 85.6 µM); MIC [23]: > 64 µg/mL; MIC [24]: 32 µg/mL (≈ 42.8 µM); MIC [25]: 64 µg/mL (≈ 85.6 µM); MIC [26]: 32 µg/mL (≈ 42.8 µM); MIC [27]: 32 µg/mL (≈ 42.8 µM)
CC[C@H]1OC(=O)[C@H](C)[C@@H](O[C@H]2C[C@@](C)(OC)[C@@H](O)[C@H](C)O2)[C@H](C)[C@@H](O[C@@H]2O[C@H](C)C[C@H](N(C)C)[C@H]2O)[C@](C)(O)C[C@@H](C)C(=O)[C@H](C)[C@@H](O)[C@]1(C)O [ERYTHROMYCIN]	> 256 µg/mL	> 256 µg/mL	> 256 µg/mL	> 256 µg/mL	> 256 µg/mL	1 µg/mL (≈ 1.36 µM)	> 256 µg/mL	> 256 µg/mL	0.25 µg/mL (≈ 0.341 µM)	> 256 µg/mL	> 256 µg/mL	> 256 µg/mL	256 µg/mL (≈ 349 µM)	2 µg/mL (≈ 2.73 µM)	> 256 µg/mL	> 256 µg/mL	> 256 µg/mL	> 256 µg/mL	128 µg/mL (≈ 174 µM)	256 µg/mL (≈ 349 µM)	MIC [21]: > 256 µg/mL; MIC [22]: > 256 µg/mL; MIC [23]: > 256 µg/mL; MIC [24]: > 256 µg/mL; MIC [25]: > 256 µg/mL; MIC [26]: > 256 µg/mL; MIC [27]: > 256 µg/mL
C[C@H]1COc2c(N3CCN(C)CC3)c(F)cc3c(=O)c(C(=O)O)cn1c23.C[C@H]1COc2c(N3CCN(C)CC3)c(F)cc3c(=O)c(C(=O)O)cn1c23.O [LEVOFLOXACIN]	16 µg/mL	64 µg/mL	16 µg/mL	32 µg/mL	8 µg/mL	8 µg/mL	32 µg/mL	32 µg/mL	64 µg/mL	16 µg/mL	64 µg/mL	32 µg/mL	4 µg/mL	16 µg/mL	32 µg/mL	32 µg/mL	16 µg/mL	4 µg/mL	0.25 µg/mL	16 µg/mL	MIC [21]: 32 µg/mL; MIC [22]: 16 µg/mL; MIC [23]: 32 µg/mL; MIC [24]: 8 µg/mL; MIC [25]: 8 µg/mL; MIC [26]: 64 µg/mL; MIC [27]: 8 µg/mL
